Assay outcomes (PubChem)
Rows were chosen to be rich in hits. Some 3.4% of all compounds tested hit in one or more screens of this group.
TAAR1 antag: human TAAR1 antagonism. CHO RD-HGA16 TAAR1, Fluo-8 calcium fluorescence, antagonist. inhibition, % at 3 µM. 360,000 tested, 1.5% active;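 active = inhibition above a per-plate cutoff, the mean inhibition of test compounds on that plate plus 3 SD, cut at about 49% in these data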;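 note: 0% = DMSO plus EC80 beta-PEA response and 100% = DMSO alone without agonist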
Target sequence (Q96RJ0 whole entry, looked up): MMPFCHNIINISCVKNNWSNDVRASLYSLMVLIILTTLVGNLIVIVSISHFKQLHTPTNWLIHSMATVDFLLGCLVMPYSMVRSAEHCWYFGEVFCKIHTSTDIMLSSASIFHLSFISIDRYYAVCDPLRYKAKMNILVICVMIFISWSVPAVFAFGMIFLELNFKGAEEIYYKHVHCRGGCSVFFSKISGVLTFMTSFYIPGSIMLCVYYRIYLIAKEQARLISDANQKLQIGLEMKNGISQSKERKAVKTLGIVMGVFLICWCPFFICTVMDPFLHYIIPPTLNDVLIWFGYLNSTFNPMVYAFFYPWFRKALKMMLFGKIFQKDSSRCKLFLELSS
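test system = CHO RD-HGA16 cells bearing hTAAR1 | replication = singlicate | controls = DMSO-only wells and EC80 β-PEA-stimulated wells | reagent = EC80 β-phenethylamine stimulus | read-out basis = percent inhibition of PEA-evoked calcium signal, max/basal emission ratio | schedule = seeding 17-24 h prior, 75-min 37 °C, 30-min RT dye loading | signal = kinetic Fluo-8 calcium fluorescence measurement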
TAAR1 ag: human TAAR1 agonism | Q96RJ0 | 360,000 tested, 0.99% active | CHO RD-HGA16 TAAR1, Fluo-8 calcium fluorescence; vehicle wells 0%, saturating PEA agonist 100% | activation, % at 3 µM;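 active = activation above the mean activation of all test compounds in the run plus 3 SD, cut at about 38% in these data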
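Test system: RD-HGA16 (CHO) cells co-expressing Gα16 and hTAAR1 | Doses: Single dose, 3 µM | Schedule: 17-24 h seeding, 75 min 37 °C dye, 30 min RT | Evaluation: % activation from peak over basal fluorescence ratio, DMSO-to-PEA scaled | Technique: Kinetic Fluo-8 calcium fluorescence | Benchmarks: Low control DMSO, high control PEA (EC100)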
CHRM1 antagonist: antagonists of human M1 muscarinic receptor. 360,000 tested, 1.3% active. inhibition, % at 3 µM. CHO-K1 hM1, Fluo-8 calcium fluorescence, ACh EC80 antagonist. P11229;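 active = percent inhibition above its own plate's cutoff, namely the mean of that plate's compound wells plus 3 SD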;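 note: peak over basal fluorescence ratio during 140 s after agonist addition; 0% = ACh EC80 plus DMSO and 100% = DMSO alone without agonist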
M1 PAM: positive allosteric modulators of human M1 muscarinic receptor. P11229. CHO-K1 hM1, Fluo-8 calcium fluorescence, ACh EC20; 0% = ACh EC20, 100% = maximal ACh. activation, % at 3 µM. 360,000 tested, 0.088% active. AID 588819; in the data active = activation above about 19%, passing the limit was not always enough
M1 ag: agonists of human M1 muscarinic receptor | P11229 | CHO-K1 hM1, Fluo-8 calcium fluorescence, agonist mode; 0% DMSO, 100% acetylcholine EC100 | activation, % at 3 µM | 360,000 tested, 0.33% active;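 active = activation above the run's mean compound activation plus 3 SD, cut at about 16% in these data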;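 note: peak over basal fluorescence ratio within a 140 s kinetic read after compound addition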
nonsel antag count: counter-screen for TAAR1 antagonists: nonselective antagonists. counterscreen cell line, calcium fluorescence, antagonist mode. AID 651780. shares compounds with TAAR1 antag. 2,400 tested, 77% active. inhibition, % at 3 µM; in the data active = inhibition above about 22%;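 note: CHO-Ga16 host cells stimulated with ATP at an EC80 level; 0% = agonist EC80 plus vehicle and 100% = vehicle without agonist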
TAAR1 ant conf: confirmation of human TAAR1 antagonists; 2,400 tested, 40% active; TAAR1-expressing cells, fluorescence antagonist read-out; shares compounds with TAAR1 antag; AID 651785; inhibition, % at 3 µM; in the data active = inhibition above about 49%;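 note: CHO-Ga16 host cells challenged with agonist PEA near its EC80; 0% = agonist at EC80 plus vehicle and 100% = vehicle with no agonist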
Ga16 ag counter: nonselective Ga16 agonist in TAAR1 antagonist counter-screen. activation, % at 3 µM. 2,400 tested, 18% active. Ga16-expressing cells, calcium fluorescence, agonist counterscreen. shares compounds with TAAR1 antag; in the data active = activation above about 12%;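 note: 0% = vehicle wells and 100% = saturating stimulus response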
TAAR1 ag counter: TAAR1 agonism, antagonist counter-screen | shares compounds with TAAR1 antag | hTAAR1 cell line, fluorescence activation, agonist mode | activation, % at 3 µM | 2,400 tested, 2% active | AID 651955; in the data active = activation above about 37%;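 note: CHO cells stably expressing TAAR1 with calcium dye readout; 0% = DMSO vehicle and 100% = full agonist response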
* = called active by the depositor; · = no result shown.

SMILES	TAAR1 antag	TAAR1 ag	CHRM1 antagonist	M1 PAM	M1 ag	nonsel antag count	TAAR1 ant conf	Ga16 ag counter	TAAR1 ag counter
O=C(O)C1CCC2CCCC21 (stereo unspecified)	·	·	-10	4	-2	·	·	·	·
O=C(NC1CCCc2c1cnn2-c1ccccc1F)c1ccccc1N1CCOCC1 (stereo unspecified)	-4	-1	-11	6	-5	·	·	·	·
C#CCN(C[C@@H](CC(C)C)NC(=O)OC(C)(C)C)S(=O)(=O)c1ccc(Br)cc1F	51*	2	-19	7	-1	16	16	3	2
C[C@H](O)[C@@H]1C(=O)N2CCc3c([nH]c4c(-c5ccccc5)cccc34)[C@@H]2C[C@@H]1N(C)C(=O)Nc1ccccc1	54*	9	·	·	·	31*	26	5	4
COc1ccc(N2CCN(C(=O)c3cc4c(C)nc5ccccc5c4o3)CC2)cc1	62*	4	8	-8	1	37*	51*	12*	10
CCN(CCn1cccn1)C(=O)CC1C(=O)NCCN1CC1CCCCC1 (stereo unspecified)	27	3	-9	1	-4	·	·	·	·
CC(C)(C)NC(=O)C(c1ccnc2ccccc12)n1c(=O)c(-c2cc3ccccc3[nH]2)nc2ccccc21 (stereo unspecified)	-22	2	·	·	·	·	·	·	·
CC1Cc2ccccc2N1S(=O)(=O)c1cccc(C(=O)N2CCCCC2)c1 (stereo unspecified)	-5	-1	-9	1	-2	·	·	·	·
COc1ccc(Cn2cc(CN3CCc4onc(-c5ccc(Br)cc5)c4C3=O)nn2)cc1	10	1	·	·	·	·	·	·	·
CN(C)S(=O)(=O)c1ccc(C(=O)Nc2nc(-c3cccs3)cs2)cc1	54*	8	19	-14	-2	33*	37	12*	9
COC(=O)C1=C(C)N(Cc2ccccc2C(F)(F)F)C(=NCc2cc(OC)c(OC)c(OC)c2)NC1c1cccc(F)c1 (stereo unspecified)	-4	10	·	·	·	·	·	·	·
Cc1ccc(NC(=O)COC(=O)Cc2ccccc2)cc1S(=O)(=O)N1CCOCC1	-3	6	-5	6	-2	·	·	·	·
Cc1nn(C)c(Cl)c1CN1CCC(CO)(CCOc2ccccc2)CC1	-17	2	-1	-4	-14	·	·	·	·
O=C(O)c1ccc(N2CCCCCC2)c(N2C(=O)c3ccccc3C2=O)c1	-22	-1	11	3	-4	·	·	·	·
CC(=O)c1ccc(NC(=O)COc2ccccc2C(=O)Nc2ccccc2)cc1	73*	12	19	-8	1	45*	67*	15*	11
CC(C)(C)c1cc(C(=O)NCc2cc(F)cc3c2OCOC3)n(Cc2ccccc2)n1	81*	4	35	-14	-4	34*	55*	5	2
Nc1sccc1C(=O)N1CCN(c2ccccc2)CC1	3	1	·	·	·	·	·	·	·
CCOC(=O)c1cc(-c2nnc(SCC(=O)Nc3ccc(F)cc3)o2)c(C)nc1C	54*	9	-13	10	-3	18	31	5	3
O=[N+]([O-])c1cccc(-c2ccc(/C=N/Nc3nc(N4CCCCC4)nc(N4CCCCC4)n3)o2)c1	52*	6	6	-7	-10	19	35	4	6
Cc1ccc(-c2cn(-c3ccccc3)c3[n+]2CCCS3)cc1	0	10	40	-22	-4	·	·	·	·
Cc1cnc2ccc(F)cc2c1	-24	3	-26	1	-3	·	·	·	·
CC(=O)CCc1ccc(OCCCOc2cccc3cccnc23)cc1	68*	15	17	-19	-1	32*	46	11	18
COc1ccccc1/C=C/C(=O)NC(=S)NC(C)C	59*	6	17	-14	-3	19	44	10	19
COc1cc2c(cc1OC)-c1nnc(-c3cccs3)n1C(C)(C)C2	50*	1	-15	6	-1	8	38	3	-2
CC(=O)Nc1ccc(CN(C)c2c(C)nc3ccc(C(=O)N(C)Cc4ccco4)cn23)cc1	-16	2	2	-4	-9	·	·	·	·
SMILES	TAAR1 antag	TAAR1 ag	CHRM1 antagonist	M1 PAM	M1 ag	nonsel antag count	TAAR1 ant conf	Ga16 ag counter	TAAR1 ag counter
N#Cc1cccc(C(=O)C(=O)N2CCN(C(=O)OCc3ccccc3)CC2)c1	-5	3	·	·	·	·	·	·	·
NS(=O)(=O)c1ccc(CNC(=O)c2cc(-c3ccccc3)nc3ccccc23)cc1	65*	10	14	-5	-1	32*	41	7	5
Cc1ccc(C(C(=O)NC2CCCC2)N(Cc2ccc3c(c2)OCO3)C(=O)Cc2cccs2)cc1 (stereo unspecified)	66*	10	14	-12	-4	26*	56*	9	12
COc1ccc(NC(=O)Nc2cccc3ccccc23)c(OC)c1	59*	24	-11	8	-5	18	42	3	4
C[C@H]1CN([C@@H](C)CO)C(=O)CCCn2cc(nn2)CO[C@@H]1CN(C)S(=O)(=O)c1ccccc1F	12	1	·	·	·	·	·	·	·
CCOC(=O)C1=C(COC(=O)Cc2ccc(Br)cc2)NC(=O)NC1C (stereo unspecified)	69*	9	3	-1	-1	25*	39	7	4
Nc1[nH]c(C(=O)c2ccccc2)c(-c2cccc3ccccc23)c1C(=O)c1cccs1	-7	-1	·	·	·	·	·	·	·
C[C@@H]1CN([C@H](C)CO)C(=O)c2cc(NC(=O)Nc3ccc(F)cc3)ccc2O[C@@H](C)CCCCO[C@@H]1CN(C)C(=O)CCCN(C)C	-14	4	·	·	·	·	·	·	·
COc1ccc(CCNC(=O)CSC2=NS(=O)(=O)c3cc(Cl)ccc3N2)cc1OC	-11	3	0	6	0	·	·	·	·
O=C(N/N=C/c1ccccn1)c1[nH]c2ccc([N+](=O)[O-])cc2c1-c1ccccc1	50*	9	3	1	-5	18	51*	12*	22
Cc1nn(-c2ccccc2)c(C)c1/C=N/n1c(-c2ccccc2Br)n[nH]c1=S	-2	-3	19	-18	-7	·	·	·	·
Cc1cc2nc(-c3nnnn3-c3c(C)cccc3C)c(=O)[nH]c2cc1C	-24	1	·	·	·	·	·	·	·
CCN(CC)C(=O)c1cccc(-c2csc(C(C)(O)c3cccc(F)c3)n2)c1 (stereo unspecified)	80*	11	17	-18	4	43*	57*	12*	11
